Bioassay records from PubChem.
This is a sample that favours compounds with a hit; in the whole collection about 2.3% have one here.
TRPC4 agonist – activators of mouse TRPC4 channel, primary screen, Fluo4 calcium, HEK293 TRPC4beta/mu-opioid cells; B-score at 10 µM; Fluo4 calcium fluorescence; hits give high values; hit rate 0.49% among 310,000; Short transient receptor potential channel 4 (Mus musculus), Q9QUQ5; AID 2237, 2010;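 active means B-score above 5 SD of library B-scores, and initial fluorescence ratio not above library mean plus 5 SD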;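 further: positive B-score marks a calcium rise read as TRPC4 activation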
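Material: TRPC4beta and mu-opioid receptor HEK293 stable cells | Incubation: 45 min room-temperature Fluo4 loading, 110 s read | Detection: Kinetic Fluo4 calcium fluorescence | Measure: Integrated baseline-normalised fluorescence ratio, converted to per-well B score | Benchmarks: Low control buffer alone, high control maximal DAMGO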
TRPC6 activator – mouse TRPC6 channel activators, primary screen, cell-based, HEK293, membrane potential dye; Short transient receptor potential channel 6 (Mus musculus), Q61143; B-score at 10 µM; hit rate 0.13% among 310,000; HEK293-TRPC6 membrane potential dye fluorescence; hits give high values;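 active means B-score of the integrated fluorescence ratio above library mean plus 3 SD, and starting fluorescence ratio within library mean plus 5 SD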;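 further: higher score means more depolarization so channel activation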
Target sequence (Q61143 whole entry, looked up): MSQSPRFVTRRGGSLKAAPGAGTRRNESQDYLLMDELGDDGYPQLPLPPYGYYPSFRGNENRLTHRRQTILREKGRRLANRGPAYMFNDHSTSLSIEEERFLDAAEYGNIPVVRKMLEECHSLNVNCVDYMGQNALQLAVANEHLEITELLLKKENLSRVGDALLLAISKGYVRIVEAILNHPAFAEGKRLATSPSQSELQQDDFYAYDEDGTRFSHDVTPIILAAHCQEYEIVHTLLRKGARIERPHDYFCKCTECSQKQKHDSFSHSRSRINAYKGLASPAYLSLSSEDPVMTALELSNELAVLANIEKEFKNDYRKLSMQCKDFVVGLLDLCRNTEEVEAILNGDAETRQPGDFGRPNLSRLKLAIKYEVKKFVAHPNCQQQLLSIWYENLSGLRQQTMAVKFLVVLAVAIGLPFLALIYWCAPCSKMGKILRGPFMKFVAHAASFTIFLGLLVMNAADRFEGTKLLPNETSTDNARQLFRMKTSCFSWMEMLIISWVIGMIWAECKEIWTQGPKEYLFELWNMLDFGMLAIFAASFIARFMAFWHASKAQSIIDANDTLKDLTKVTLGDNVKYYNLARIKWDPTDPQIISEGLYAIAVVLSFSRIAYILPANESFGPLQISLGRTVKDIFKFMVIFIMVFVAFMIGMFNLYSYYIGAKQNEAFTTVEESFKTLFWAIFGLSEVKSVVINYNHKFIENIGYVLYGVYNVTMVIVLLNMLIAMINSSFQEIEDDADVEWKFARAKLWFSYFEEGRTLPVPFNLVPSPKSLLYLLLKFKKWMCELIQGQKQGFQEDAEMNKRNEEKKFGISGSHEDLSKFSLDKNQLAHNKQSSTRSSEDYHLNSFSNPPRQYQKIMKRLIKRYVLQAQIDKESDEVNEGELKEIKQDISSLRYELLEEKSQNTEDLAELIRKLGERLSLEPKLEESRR
TRPC4 PAM – positive allosteric modulators of TRPC4, primary screen, cell-based, mouse TRPC4beta, HEK293 mu-opioid, Fluo-4 calcium. Short transient receptor potential channel 4 (Mus musculus), Q9QUQ5. B-score at 10 µM. hit rate 0.42% among 310,000. DAMGO EC20, Fluo-4 Ca2+ flux; hits give high values;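 active means B-score of calcium response area above 5 SD of library B-scores, with initial fluorescence ratio within 5 SD of library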;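 further: B-score of integrated fluorescence ratio over time as area under calcium response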
TRPC6 inhibitor – mouse TRPC6 channel inhibitors, primary screen, cell-based, HEK293, membrane potential dye; AID 2553, 2010; hit rate 1.1% among 310,000; ACh-evoked depolarization; hits give low values; B-score at 10 µM;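 active means B-score under library mean minus 3 SD, initial fluorescence not abnormally high, positive integrated signal ratio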;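 further: B-score derived from integrated fluorescence ratio over the kinetic read; more negative B-score means stronger inhibition of depolarization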
TRPC4 block – inhibitors of mouse TRPC4 channel, primary screen, Fluo4 calcium, HEK293 TRPC4beta/mu-opioid cells; Short transient receptor potential channel 4 (Mus musculus), Q9QUQ5; AID 2247, 2010; hit rate 0.39% among 300,000; DAMGO-evoked Fluo4 calcium flux; hits give low values; B-score at 10 µM;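 active means B-score over 3 SD under the library average, no early fluorescence shift, positive overall ratio signal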
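material = TRPC4beta/mu-opioid receptor HEK293 cell line | probe or stimulus = sequential submaximal and maximal DAMGO stimulation | compound dosing = one concentration per compound | measured by = Fluo4 Ca2+ flux fluorescence | evaluation = integrated fluorescence ratio relative to baseline, converted to per-well B score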
TRPC4 spec 2 – mouse TRPC4 off-target activity of TRPC6 inhibitors, second screen. shares compounds with TRPC6 inhibitor. HEK293 TRPC4/MOR, membrane potential dye fluorescence; channel activated by saturating DAMGO dose. inhibition, % at 10 µM. hit rate 42% among 920;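 active means compounds whose fluorescence signal differed from control wells by over 3 SD, either direction, in both duplicate plates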
TRPC4 spec – mouse TRPC4 modulation by TRPC6 hits, confirmation, selectivity assay for TRPC6 inhibitor project, cell-based, HEK293 TRPC4/mu-opioid, membrane potential dye | shares compounds with TRPC6 inhibitor | AID 2777, 2010 | hit rate 61% among 920 | membrane potential fluorescence | activity change, negative = inhibition, % at 10 µM;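 active means rise or fall in signal beyond 3 SD of buffer-only wells in both replicate plates, either sign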;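 further: integrated kinetic ratio of fluorescence range over baseline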
HEK293 MPD ctr 2-1 – nonspecific membrane potential effects, parental HEK293, confirmation, counter-screen for TRPC6 inhibitor project, cell-based, second counter screen. shares compounds with TRPC6 inhibitor. parental HEK293 membrane potential dye fluorescence; maximal acetylcholine challenge after compound addition. signal change vs control, % at 10 µM. hit rate 31% among 920. AID 2779, 2010;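 active means membrane potential signal moving either way by over 3 SD of the maximum-effect control, in both duplicate plates, meaning non-specific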
HEK293 MPD ctr-1 – membrane potential modulation in parental HEK293, confirmation, counter-screen for TRPC6 inhibitor project, cell-based. hit rate 60% among 920. AID 2780, 2010. parental HEK293 membrane potential dye fluorescence. membrane potential signal change, % at 10 µM. shares compounds with TRPC6 inhibitor;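 active means membrane potential signal shifting up or down by more than 3 SD of buffer-only wells, on both duplicate plates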
HEK293 MPD ctr-2 – parental HEK293 membrane potential modulation, confirmation, counter-screen for TRPC6 modulator project, cell-based; shares compounds with TRPC6 inhibitor; AID 488924, 2010; membrane potential signal change, % at 10 µM; hit rate 51% among 2,400; membrane potential dye fluorescence;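 active means membrane potential signal moves up or down beyond 5 SD from buffer-only wells, on both duplicate plates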
HEK293 MPD ctr 2-2 – second counter-screen for TRPC6 modulators: effect in parental HEK293 cells; shares compounds with TRPC6 inhibitor; inhibition, % at 10 µM; hit rate 14% among 2,400; membrane potential dye fluorescence; after compound, maximal acetylcholine stimulation;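 active means membrane potential signal drops by more than 5 SD from the mean control signal, in both duplicate plates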;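 further: plate controls were acetylcholine ECmax control wells for no effect and buffer only wells for full effect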
TRPC4/MOR mod – TRPC4 modulation by TRPC6 hit compounds, confirmation, selectivity assay for TRPC6 modulator project, cell-based, HEK293 TRPC4/mu-opioid, membrane potential dye, mouse; shares compounds with TRPC6 inhibitor; membrane potential fluorescence; percent change from control (negative = decrease, positive = increase), % at 10 µM; hit rate 69% among 2,400; AID 488927, 2010;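 active means membrane potential signal moved up or down beyond 5 SD of buffer control wells, in both duplicate plates, actives on both sides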;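 further: plate controls were assay buffer wells for no effect and DAMGO maximal-effect wells for full effect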
TRPC4 ctr inh 2 – second check of whether TRPC6 modulators also affect mouse TRPC4 | hit rate 55% among 2,400 | shares compounds with TRPC6 inhibitor | inhibition, % at 10 µM | HEK293 TRPC4/mu-opioid, membrane potential dye fluorescence; stimulated with maximal-effect DAMGO;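 active means drop in membrane potential signal beyond 5 SD of the control wells in both duplicate plates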;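 further: TRPC4 counter screen for TRPC6 hits run under conditions tuned for TRPC6 not TRPC4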
TRPC6 inh conf – mouse TRPC6 channel inhibitors, confirmation, HEK293 cells, membrane potential dye, duplicate | shares compounds with TRPC6 inhibitor | ACh-evoked depolarization | inhibition, % at 10 µM | hit rate 43% among 3,300;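 active means fluorescence ratio falls more than 5 SD below the full-stimulation control mean, in both duplicate runs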;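 further: integrated fluorescence ratio of peak minus minimum over baseline after agonist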
TRPC6 act conf – mouse TRPC6 channel activators, confirmation, HEK293 cells, membrane potential dye, duplicate | shares compounds with TRPC6 inhibitor | HEK293-TRPC6 membrane potential dye fluorescence, FDSS | activation, % at 10 µM | hit rate 11% among 2,800;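 active means ratio signal rise beyond 5 SD above unstimulated control wells' mean, seen in both duplicate runs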;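 further: plate controls were buffer EC0 wells for no effect and acetylcholine ECmax response for full effect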
* hit, by the source's call; i = inactive; nt = no result shown; + = active, no number.

SMILES | TRPC4 agonist | TRPC6 activator | TRPC4 PAM | TRPC6 inhibitor | TRPC4 block | HEK293 MPD ctr-2 | HEK293 MPD ctr 2-2 | TRPC4/MOR mod | TRPC4 ctr inh 2 | TRPC6 inh conf | TRPC6 act conf | others
C[n+]1cccc2ccc3c(c21)OC(N)=C(C#N)C3c1ccccc1 (stereo not given) | i | i | i | -9.16* | i | -284.0%* | 80.5%* | -47.5%* | 60.0%* | 74.5%* | i
COc1ccccc1N(CC(O)Cn1ccnc1C)S(=O)(=O)c1ccc(C)cc1 (stereo not given) | i | i | i | i | i | nt | nt | nt | nt | nt | nt
O=C(c1ccc(NS(=O)(=O)c2ccc3[nH]c(=O)[nH]c3c2)cc1)N1CCCC(C(F)(F)F)C1 (stereo not given) | i | i | i | i | i | nt | nt | nt | nt | nt | nt
COc1ccc(CCNC(=O)c2c(O)c3ccccc3[nH]c2=O)cc1 | i | i | i | i | i | nt | nt | nt | nt | nt | nt
Cc1cc2nc3s/c(=C/c4ccc(-c5ccccc5C(=O)O)o4)c(=O)n3c2cc1C | 143* | 55.9* | 12* | i | i | + | i | 395.0%* | i | i | 720.5%*
COC(=O)C1CN(C(=O)COc2ccc(Cl)cc2Cl)c2ccccc2O1 (stereo not given) | i | i | i | i | i | nt | nt | nt | nt | nt | nt
COc1ccc(N(Cc2ccccc2)S(=O)(=O)c2cc(C(=O)O)ccc2Cl)cc1 | i | 24.9* | i | i | i | 189.5%* | i | 41.5%* | i | i | 148.5%*
CC[N+]1(C)CCC(=C2c3ccccc3CC(=O)c3sccc32)CC1 (stereo not given) | i | i | i | -13.7* | i | nt | nt | nt | nt | 79.8%* | i | TRPC4 spec 2=i;TRPC4 spec=i;HEK293 MPD ctr 2-1=43.0%*;HEK293 MPD ctr-1=i
COc1ccccc1OCc1ccc(C(=O)N2CCCCC2)o1 | i | i | i | -5.17* | i | i | i | i | i | i | i
C=CCSc1nc(N)c2c3c(sc2n1)CN(C)CC3 | i | i | i | -6.51* | i | -76.0%* | i | -19.5%* | i | i | i
Cc1cc(NS(=O)(=O)c2ccc(NC(=O)CCSc3ccc(F)cc3)cc2)nc(C)n1 | i | i | i | i | i | nt | nt | nt | nt | nt | nt
CN(C)CCNC(=O)Cn1nc(C(F)F)cc1C1CC1 | i | i | i | i | i | nt | nt | nt | nt | nt | nt
CCN(CC)C1CCN(C(=O)CCc2nnc(CCCCc3ccccc3)o2)C1 (stereo not given) | i | i | i | -5.18* | i | i | i | i | i | i | i
CC(Sc1ccccc1)C(=O)NN=C1CCN(C)CC1 (stereo not given) | i | i | i | i | i | nt | nt | nt | nt | nt | nt
Cc1cc(-c2ccccc2)c2ccc(NC(=O)C(C)(C)C)nc2n1 | i | i | i | i | i | nt | nt | nt | nt | nt | nt
CC[n+]1c(/C=C/c2ccc(OC)c(OC)c2)ccc2ccccc21 | i | i | i | -8.11* | i | -214.5%* | i | -52.5%* | 40.0%* | i | i
Clc1ccc(OCCCN2CCCCC2)c(Br)c1 | i | i | i | i | i | nt | nt | nt | nt | nt | nt
CCN(CC)S(=O)(=O)c1ccc(NN=C2CCN(C)CC2)c([N+](=O)[O-])c1 | i | i | i | -7.17* | i | -83.0%* | i | -19.5%* | 39.0%* | i | i
Oc1cccc(-c2nc3ccccc3s2)c1 | i | i | i | i | i | nt | nt | nt | nt | nt | nt
CCn1cc(C(=O)OCc2ccccc2)c(=O)c2ccc(C)nc21 | i | i | i | -6.02* | i | -308.0%* | i | -50.5%* | 47.5%* | i | i
CC(OC(=O)CC1CCCC1)C(=O)Nc1ccc(S(N)(=O)=O)cc1 (stereo not given) | i | i | i | i | i | nt | nt | nt | nt | nt | nt
CCOC(=O)N1CCN(S(=O)(=O)c2ccc(OCC)c3ccccc23)CC1 | i | i | i | -7.84* | i | nt | nt | nt | nt | i | i | TRPC4 spec 2=i;TRPC4 spec=i;HEK293 MPD ctr 2-1=i;HEK293 MPD ctr-1=i
COc1ccc([N+](=O)[O-])cc1NC(=O)CCSCCc1ccccn1 | i | i | i | i | i | nt | nt | nt | nt | nt | nt
COC(=O)CC1(C(=O)OC)Oc2ccc(Br)cc2C(=O)N1c1cc(Cl)c(Cl)cc1Cl (stereo not given) | i | i | i | i | i | nt | nt | nt | nt | nt | nt
CCN(CC)CCN(C(=O)C1=COCCO1)c1nc2c(OC)ccc(OC)c2s1 | i | i | i | -5.41* | i | -104.0%* | i | -26.0%* | 69.0%* | i | i
CCOC(=O)C1CCN(C(=O)c2sc3nc(C)nc(N4CCC(C)CC4)c3c2C)CC1 | i | 13.6* | i | -9.04* | i | 197.5%* | i | 29.5%* | i | 78.0%* | 127.0%*
